Measured values taken from ChEMBL document CHEMBL4400529, “Structure-based drug design, synthesis, In vitro, and In vivo biological evaluation of indole-based biomimetic analogs targeting estrogen receptor-α inhibition” (Eur J Med Chem, 2019).
pIC50: −log10 of the molar value. Calls of active or inactive are those of the source. The calls are words filed in the database; no cut-off is given here.

Columns and labels:
MCF7 = assay: Antiproliferative activity against human MCF7 cells after 24 hrs by MTT assay; format: functional, cell-based; conditions: MCF7, 24 h
In short: (§1)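 Cells from ATCC, subcultured by an earlier reported method, then exposed to 5-fold serial dilutions in triplicate for 24 h. Cells were washed with PBS, given MTT for 2 h, then dissolved in DMSO. Absorbance read at 570 nm.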

T47D = assay: Antiproliferative activity against human T47D cells after 24 hrs by MTT assay; format: functional, cell-based; in short: as §1
Estrogen receptor = target: T1, Estrogen receptor (Homo sapiens, UniProt P03372); assay: Inhibition of estrogen receptor-alpha (unknown origin) by ELISA
T1 sequence (P03372 whole entry): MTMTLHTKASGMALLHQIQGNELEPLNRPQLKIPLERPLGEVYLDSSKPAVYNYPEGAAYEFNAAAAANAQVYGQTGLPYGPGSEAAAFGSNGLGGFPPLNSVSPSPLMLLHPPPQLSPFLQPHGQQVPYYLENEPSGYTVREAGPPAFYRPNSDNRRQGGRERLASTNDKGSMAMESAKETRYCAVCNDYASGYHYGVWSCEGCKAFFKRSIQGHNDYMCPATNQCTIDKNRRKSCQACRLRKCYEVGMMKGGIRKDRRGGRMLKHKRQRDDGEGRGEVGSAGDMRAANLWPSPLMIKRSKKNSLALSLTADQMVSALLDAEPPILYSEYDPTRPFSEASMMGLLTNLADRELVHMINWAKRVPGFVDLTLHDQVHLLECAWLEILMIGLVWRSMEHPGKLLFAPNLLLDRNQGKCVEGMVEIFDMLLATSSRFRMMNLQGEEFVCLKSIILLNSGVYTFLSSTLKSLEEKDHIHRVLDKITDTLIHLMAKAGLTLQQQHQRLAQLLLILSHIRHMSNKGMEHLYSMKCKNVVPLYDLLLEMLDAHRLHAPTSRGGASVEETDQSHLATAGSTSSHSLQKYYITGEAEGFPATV

[1] = Acute toxicity in Swiss albino mouse assessed induction of behavioural changes at 10 mg/mouse, ip dosed once weekly; format: organism-based; conditions: in vivo
In short: (§2)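 Normal female-strain-unspecified mice got a single i.p. dose of 10 mg/mouse. They were watched for 7 days for short-term acute toxic signs, behavioural changes and mortality.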

[2] = Acute toxicity in Swiss albino mouse assessed induction of mortality at 10 mg/mouse, ip dosed once weekly; format: organism-based; conditions: in vivo; in short: as §2
Ehrlich [3] = assay: Antitumor activity against mouse EAC cells implanted in Swiss albino mouse assessed as reduction in tumor size at 5 to 10 mg/mouse, ip dosed once weekly starting 5 days after inoculation and measured 9 and 12 days of treatment relative to fulvestrant; format: functional, organism-based
In short: (§3)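 Female Swiss albino mice received EAC cells from donor ascitic fluid (~12.5 × 10^6/mL in sterile saline, 0.2 mL) i.m. into the left thigh. Treatment began at a palpable mass of ~100 mm3, given i.p. once weekly in 10% Tween 80 against vehicle and fulvestrant 5 mg/mouse controls. Caliper tumor volume = L × H² × 0.52. Mean ± SD, n=10, one-way ANOVA with Tukey-Kramer.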

Ehrlich [4] = assay: Antitumor activity against mouse EAC cells implanted in Swiss albino mouse assessed as reduction in tumor volume at 10 mg/mouse, ip starting 5 days after inoculation dosed once weekly and measured on 15 days of treatment relative to fulvestrant; format: functional, organism-based; in short: as §3
[5] = Acute toxicity in Swiss albino mouse implanted with mouse EAC cells assessed effect on body weight at 5 to 10 mg/mouse, ip dosed once weekly starting 5 days after inoculation and measured up to 20 days after inoculation; format: organism-based; conditions: in vivo
In short: (§4)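 Female Swiss albino mice were given EAC cells from donor ascitic fluid, diluted in sterile saline to ~12.5 × 10^6/mL, 0.2 mL i.m. into the left thigh. Once-weekly i.p. dosing in 10% Tween 80 began at a palpable ~100 mm3 mass; controls got vehicle. Tumour volume (caliper, L × H² × 0.52) and body weight were taken over 15 days; n=10, mean ± SD, ANOVA/Tukey-Kramer.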

Ehrlich [6] = assay: Antitumor activity against mouse EAC cells implanted in Swiss albino mouse assessed as induction of necrosis at 5 mg/mouse, ip dosed once weekly starting 5 days after inoculation by hematoxylin and eosin staining-based assay; format: functional, organism-based
In short: (§5)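 EAC solid tumors in female Swiss albino mice, with weekly i.p. treatment in 10% Tween 80 against vehicle and fulvestrant controls. Tumors were collected on day 15, formalin-fixed, paraffin-embedded and stained with H&E. Necrotic index scored in 10 random fields per section per animal. n=10, one-way ANOVA with Tukey-Kramer.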

Ehrlich [7] = assay: Antitumor activity against mouse EAC cells implanted in Swiss albino mouse assessed as focal necrotic areas in deeper parts of tumor mass at 10 mg/mouse, ip dosed once weekly starting 5 days after inoculation by hematoxylin and eosin staining-based assay; format: functional, organism-based; in short: as §5
Ehrlich [8] = assay: Antitumor activity against mouse EAC cells implanted in Swiss albino mouse assessed as viable cell area in deeper parts of tumor mass at 10 mg/mouse, ip dosed once weekly starting 5 days after inoculation by hematoxylin and eosin staining-based assay; format: functional, organism-based; in short: as §5
Mus musculus [9] = assay: Decrease in ER-alpha protein expression in tumors of Swiss albino mouse mouse implanted with mouse EAC cells at 5 mg/mouse, ip dosed once weekly starting 5 days after inoculation by immunohistochemical analysis relative to control; format: functional; parameters: scale not given: the % may be the effect or the level left
In short: (§6)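 Tumors from the EAC mouse model after 15 days of treatment were stained by avidin-biotin immunoperoxidase using an anti-ER-α monoclonal antibody (1:100 in PBS), detected with DAB and counterstained with Mayer's hematoxylin. A section without primary antibody served as negative control. Percentage of positive cells estimated in 10 random fields per section per animal. Mean ± SD, n=10.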

Mus musculus [10] = assay: Decrease in ER-alpha protein expression in tumors of Swiss albino mouse mouse implanted with mouse EAC cells at 10 mg/mouse, ip dosed once weekly starting 5 days after inoculation by immunohistochemical analysis relative to control; format: functional; parameters: scale not given: the % may be the effect or the level left; in short: as §6
Mus musculus [11] = assay: Decrease in ER-alpha protein expression in tumors of Swiss albino mouse mouse implanted with mouse EAC cells at 5 mg/mouse, ip dosed once weekly starting 5 days after inoculation by immunohistochemical analysis relative to fulvestrant; format: functional; parameters: scale not given: the % may be the effect or the level left; in short: as §6
Mus musculus [12] = assay: Decrease in ER-alpha protein expression in tumors of Swiss albino mouse mouse implanted with mouse EAC cells at 10 mg/mouse, ip dosed once weekly starting 5 days after inoculation by immunohistochemical analysis relative to fulvestrant; format: functional; parameters: scale not given: the % may be the effect or the level left; in short: as §6
[13] = Acute toxicity in Swiss albino mouse assessed induction of toxic signs at 10 mg/mouse, ip dosed once weekly; format: organism-based; conditions: in vivo; in short: as §2
Ehrlich [14] = assay: Antitumor activity against mouse EAC cells implanted in Swiss albino mouse assessed as increase in necrotic areas in outer zone of tumor mass at 10 mg/mouse, ip dosed once weekly starting 5 days after inoculation by hematoxylin and eosin staining-based assay; format: functional, organism-based; in short: as §5
Ehrlich [15] = assay: Antitumor activity against mouse EAC cells implanted in Swiss albino mouse assessed as reduction in tumor volume at 5 mg/mouse, ip dosed once weekly starting 5 days after inoculation and measured on 15 days of treatment relative to fulvestrant; format: functional, organism-based; in short: as §3
Ehrlich [16] = assay: Antitumor activity against mouse EAC cells implanted in Swiss albino mouse assessed as reduction in viable tumor cell area in outer zone of tumor mass at 10 mg/mouse, ip dosed once weekly starting 5 days after inoculation by hematoxylin and eosin staining-based assay; format: functional, organism-based; in short: as §5
Ehrlich [17] = assay: Antitumor activity against mouse EAC cells implanted in Swiss albino mouse assessed as induction of tumor degeneration in outer zone of tumor mass at 10 mg/mouse, ip dosed once weekly starting 5 days after inoculation by hematoxylin and eosin staining-based assay; format: functional, organism-based; in short: as §5
Ehrlich [18] = assay: Antitumor activity against mouse EAC cells implanted in Swiss albino mouse assessed as reduction in tumor size at 5 mg/mouse, ip dosed once weekly starting 5 days after inoculation; format: functional, organism-based; in short: as §4

Row | Structure (SMILES) | pIC50 (MCF7) | pIC50 (T47D) | pIC50 (Estrogen receptor) | also measured
1 | O=S(=O)(Nc1ccc2cc[nH]c2c1)c1ccc(F)cc1 | 4.51 | 4.48 | 8.48 | Activity [1]: Non-Toxic; Activity [2]: Non-Toxic; Activity (Ehrlich [3]): Active; Activity (Ehrlich [4]): Active; Activity [5]: Non-Toxic; Activity (Ehrlich [6]): inactive; Activity (Ehrlich [7]): Active; Activity (Ehrlich [8]): Active; Activity (Mus musculus [9]): 58.24%; Activity (Mus musculus [10]): 37.65%; Activity (Mus musculus [11]): 50%; Activity (Mus musculus [12]): 25.35%; Activity [13]: Non-Toxic
2 | O=C(Nc1ccc2cc[nH]c2c1)c1ccc(C(F)(F)F)cc1 | 4.20 | 4.29 | 8.09 | 
3 | O=C(Nc1ccc2cc[nH]c2c1)c1cccc(C(F)(F)F)c1 | 4.51 | 4.55 | 8.75 | Activity (Ehrlich [14]): Active; Activity [1]: Non-Toxic; Activity [2]: Non-Toxic; Activity (Ehrlich [3]): Active; Activity (Ehrlich [15]): Active; Activity [5]: Non-Toxic; Activity (Ehrlich [16]): Active; Activity (Mus musculus [9]): 64.71%; Activity (Mus musculus [10]): 35.3%; Activity (Mus musculus [11]): 57.75%; Activity (Mus musculus [12]): 22.54%; Activity [13]: Non-Toxic; Activity (Ehrlich [17]): Active
4 | O=S(=O)(Nc1ccc2cc[nH]c2c1)c1ccc(Cl)cc1 | 4.27 | 4.34 | 7.35 | 
5 | CC/C(=C(\c1ccccc1)c1ccc(OCCN(C)C)cc1)c1ccccc1 [TAMOXIFEN] | 4.37 | 4.46 |  | 
6 | O=C(Nc1ccc2cc[nH]c2c1)c1ccc(Br)cc1 | 4.42 | 4.20 | 8.33 | 
7 | O=S(=O)(Nc1ccc2cc[nH]c2c1)c1ccc(Br)cc1 | 4.42 | 4.40 | 7.64 | 
8 | O=C(Nc1ccc2cc[nH]c2c1)c1ccc(F)cc1 | 4.34 | 4.46 | 7.16 | 
9 | COc1ccc(S(=O)(=O)Nc2ccc3cc[nH]c3c2)cc1 | 4.24 | 4.35 | 8.12 | 
10 | N#Cc1ccc(C(=O)Nc2ccc3cc[nH]c3c2)cc1 | 4.47 | 4.45 | 8.62 | 
11 | C[C@]12CC[C@@H]3c4ccc(O)cc4C[C@@H](CCCCCCCCC[S+]([O-])CCCC(F)(F)C(F)(F)F)[C@H]3[C@@H]1CC[C@@H]2O (some centres undefined) |  |  |  | Activity (Ehrlich [18]): Active
12 | Cc1ccc(S(=O)(=O)Nc2ccc3cc[nH]c3c2)cc1 | 4.43 | 4.24 | 6.69 | 
